Results from ChEMBL document CHEMBL4477209, “Indole-2-carboxamide-based MmpL3 Inhibitors Show Exceptional Antitubercular Activity in an Animal Model of Tuberculosis Infection” (J Med Chem, 2016).
Values after ≈ are worked out from the molar mass of the structure shown. Active and inactive are the calls of the source. The calls are words filed in the database; no cut-off is given here.

Experiments:
[1] = tested on: Mycobacterium tuberculosis H37Rv; experiment: Inhibition of MmpL3 in clinical isolates of drug sensitive Mycobacterium tuberculosis H37Rv after 7 to 14 days by alamar blue assay
[2] = tested on: Mycobacterium tuberculosis; experiment: (§1) Antimycobacterial activity against Mycobacterium tuberculosis H37Rv grown on serum of 100 mg/kg, po treated BALB/c mouse for 30 to 120 mins assessed as reduction in bacterial growth followed by bacterial addition incubated for 7 days by alamar blue reagent based serum inhibition titration assay; type: functional, organism-based
Summary of the method: (§2)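 Six-week-old female BALB/c mice (20 g) given one oral dose as suspension in 0.5% CMC in water; isoniazid 10 mg/kg as positive control, vehicle as negative. Serum collected at 30, 60 and 120 min, pooled from three mice per time point, 2-fold serially diluted. 10^4 CFU H37Rv added per well, 7 days at 37 °C. alamarBlue added for 16−18 h, fluorescence read at Ex544/Em590 and plotted against serum titration.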

[3] = Oral bioavailability in BALB/c mouse at 100 mg/kg administered as single dose for 30 to 120 mins followed by Mycobacterium tuberculosis H37Rv addition to compound treated serum incubated for 7 days by alamar blue reagent based serum inhibition titration assay; type: ADME, organism-based; conditions: in vivo; summary of the method: as §2
[4] = tested on: Mycobacterium tuberculosis; experiment: Inhibition of MmpL3 in clinical isolates of drug sensitive Mycobacterium tuberculosis V4207 after 7 to 14 days by alamar blue assay
Vero = experiment: Cytotoxicity against african green monkey Vero cells; type: cell-based; conditions: Chlorocebus sabaeus
[5] = Selectivity index, ratio of IC50 for african green monkey Vero cells to MIC for clinical isolates of Mycobacterium tuberculosis; type: toxicity; conditions: read-out: Selectivity Index
[6] = tested on: Mycobacterium tuberculosis; experiment: as §1, with “isolated from” for “of”; type: functional, organism-based; summary of the method: as §2
[7] = Oral bioavailability in BALB/c mouse at 100 mg/kg administered for 30 to 120 mins followed by Mycobacterium tuberculosis H37Rv addition to compound treated serum incubated for 7 days by alamar blue reagent based serum inhibition titration assay; type: ADME, organism-based; conditions: in vivo; summary of the method: as §2
[8] = biological target: T1, Aryl hydrocarbon receptor (Homo sapiens, UniProt P35869); experiment: Transactivation of AhR (unknown origin) assessed as upregulation of CYP1A2; type: ADME
T1 sequence (P35869 whole entry): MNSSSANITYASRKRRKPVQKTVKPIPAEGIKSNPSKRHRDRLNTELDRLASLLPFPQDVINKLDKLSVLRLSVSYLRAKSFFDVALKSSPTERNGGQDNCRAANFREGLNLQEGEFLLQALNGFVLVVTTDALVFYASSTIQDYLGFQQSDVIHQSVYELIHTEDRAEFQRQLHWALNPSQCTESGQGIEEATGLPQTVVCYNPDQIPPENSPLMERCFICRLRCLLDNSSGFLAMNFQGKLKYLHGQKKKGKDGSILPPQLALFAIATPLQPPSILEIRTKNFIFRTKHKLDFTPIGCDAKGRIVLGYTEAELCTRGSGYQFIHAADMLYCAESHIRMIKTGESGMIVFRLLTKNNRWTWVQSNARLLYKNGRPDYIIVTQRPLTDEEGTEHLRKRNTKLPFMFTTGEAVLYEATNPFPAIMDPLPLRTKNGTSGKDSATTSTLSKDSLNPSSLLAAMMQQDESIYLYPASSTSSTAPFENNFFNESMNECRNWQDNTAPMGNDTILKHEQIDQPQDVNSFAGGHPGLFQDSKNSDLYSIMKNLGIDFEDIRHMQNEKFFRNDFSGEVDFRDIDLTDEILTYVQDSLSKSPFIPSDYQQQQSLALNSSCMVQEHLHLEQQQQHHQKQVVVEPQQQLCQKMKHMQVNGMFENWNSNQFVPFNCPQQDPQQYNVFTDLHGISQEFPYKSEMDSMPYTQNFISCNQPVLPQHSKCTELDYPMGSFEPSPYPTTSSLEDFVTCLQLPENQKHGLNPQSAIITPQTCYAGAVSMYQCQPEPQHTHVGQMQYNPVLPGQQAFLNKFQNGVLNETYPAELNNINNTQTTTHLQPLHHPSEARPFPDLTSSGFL
Summary of the method: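 Nuclear receptor reporter-gene induction assay, with reporters coupled to PXR, CAR or AhR. Compound was tested at 0.1–1, 3 and 8 μg/mL. Positive controls were rifampin for PXR, CITCO for CAR and 3-methylcholanthrene for AhR.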

SMILES | MIC90 [1] | other results
C[C@@H]1[C@H]2C[C@@H](C[C@H]1NC(=O)c1cc3ccc(Br)cc3[nH]1)C2(C)C | 0.01 µM (≈ 0.00375 µg/mL) | 
Cc1cc(C)c2[nH]c(C(=O)NC3CCCCCC3)cc2c1 | 3.5 µM (≈ 0.995 µg/mL) | 
CN1C2CCCC1CC(NC(=O)c1cc3c(Cl)cc(Cl)cc3[nH]1)C2 (configuration not stated) | 10.9 µM (≈ 3.99 µg/mL) | 
C[C@@H](NC(=O)c1cc2c(Cl)cc(Cl)cc2[nH]1)C1CCCCC1 | 5.9 µM (≈ 2 µg/mL) | 
Cc1ccc2[nH]c(C(=O)NC3CCCCCCC3)cc2c1 | 0.88 µM (≈ 0.25 µg/mL) | 
C[C@@H]1[C@@H](NC(=O)c2cc3c(Cl)cc(Cl)cc3[nH]2)C[C@H]2C[C@@H]1C2(C)C | 0.086 µM (≈ 0.0314 µg/mL) | 
O=C(NC1CCC2(CCCCC2)CC1)c1cc2c(Cl)cc(Cl)cc2[nH]1 | 0.005 µM (≈ 0.0019 µg/mL) | Activity [2]: inactive; Drug uptake [3]: Not Active
Cc1cccc2[nH]c(C(=O)NC3CCCCCCC3)cc12 | 0.11 µM (≈ 0.0313 µg/mL) | 
O=C(NC1CCCCCCC1)c1cc2ccc(Br)cc2[nH]1 | 0.09 µM (≈ 0.0314 µg/mL) | 
O=C(NC1Cc2ccccc2C1)c1cc2c(F)cc(F)cc2[nH]1 | 102 µM (≈ 31.9 µg/mL) | 
O=C(N[C@@H]1C[C@H]2CC[C@@H]1C2)c1cc2c(Cl)cc(Cl)cc2[nH]1 (relative stereo) | 0.39 µM (≈ 0.126 µg/mL) | 
O=C(NC1CCC2(CCCCC2)CC1)c1cc2c(F)cc(F)cc2[nH]1 | 0.003 µM (≈ 0.00104 µg/mL) | Activity [2]: inactive; Drug uptake [3]: Not Active
Cc1cccc2[nH]c(C(=O)NC3CCCCCC3)cc12 | 0.93 µM (≈ 0.251 µg/mL) | 
O=C(NC12CC3CC(CC(C3)C1)C2)c1cc2c(Cl)cc(Cl)cc2[nH]1 | 0.011 µM (≈ 0.004 µg/mL) | Activity [2]: inactive; Drug uptake [3]: Not Active
O=C(NC12CC3CC(CC(C3)C1)C2)c1cc2ccc(Br)cc2[nH]1 | 0.042 µM (≈ 0.0157 µg/mL) | 
O=C(NC1CCCCCCC1)c1cc2c(Cl)cc(Cl)cc2[nH]1 | 0.011 µM (≈ 0.00373 µg/mL) | MIC [4]: 11 µM (≈ 3.73 µg/mL); IC50 (Vero): 23.5 to 47 µM; selectivity ratio [5]: 2140 to 4270; Activity [6]: Active; Drug uptake [7]: Active
Cc1ccc2cc3c(ccc4ccccc43)c3c2c1CC3 [3-METHYLCHOLANTHRENE] |  | Activity [8]: Active
O=C(NC1Cc2ccccc2C1)c1cc2c(Cl)cc(Cl)cc2[nH]1 | 0.72 µM (≈ 0.249 µg/mL) | 
CC(C)=CCC/C(C)=C/CNC(=O)c1cc2c(F)cc(F)cc2[nH]1 | > 192 µM | 
Cc1cc(C)c2cc(C(=O)NC3CCCCCCC3)[nH]c2c1 | 0.013 µM (≈ 0.00388 µg/mL) | 
COc1cc(OC)c2cc(C(=O)NC3CCCCCCC3)[nH]c2c1 | 0.19 µM (≈ 0.0628 µg/mL) | 
